Measured values as given in ChEMBL document CHEMBL2396584, “Semisynthesis, cytotoxicity, antiviral activity, and drug interaction liability of 7-O-methylated analogues of flavonolignans from milk thistle” (Bioorg Med Chem, 2013).
The source made the active and inactive calls. The rule behind the calls is not given here.

Assays:
[1] = Cytotoxicity against human Huh7.5.1 cells after 72 hrs; format: functional, cell-based; conditions: Huh-7, 72 h
Outline: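 Huh7.5.1 hepatoma cells were seeded at 10,000 per well and incubated overnight. They were then exposed to nine concentrations from 0 to 62.5 μM. Viability was read after 72 h with an ATPlite assay. Each point was run in three replicates, and IC50 was derived by linear regression.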

Hepatitis C virus [2] = assay: Antiviral activity against HCV JFH-1 infected in human Huh7.5.1 cells assessed as viral core protein expression at 12.4 to 124.2 uM after 72 hrs by Western blot analysis; format: functional, organism-based; conditions: Hepacivirus hominis, Huh-7
[3] = Inhibition of UGT in human liver microsomes using 4-methylumbelliferone as substrate after 10 mins by fluorescence analysis; format: ADME, Microsome
Outline: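 Pooled human liver microsomes (0.4 mg/mL) were incubated with 4-MU (100 μM), compound at 10 or 100 μM, 0.05% BSA, and 0.1 M Tris–HCl pH 7.5 with 5 mM MgCl2. The reaction was started with UDPGA (4 mM), and 4-MU depletion was followed by fluorescence over 10 min. Vehicle was 0.2% MeOH and diclofenac (400 μM) was the positive control. Data are means ± SD of triplicate incubations.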

Hepatitis C virus [4] = assay: Antiviral activity against HCV JFH-1 infected in human Huh7.5.1 cells assessed as viral core protein expression at 0.8 to 8 uM after 72 hrs by Western blot analysis; format: functional, organism-based; conditions: Hepacivirus hominis, Huh-7
Hepatitis C virus [5] = assay: Antiviral activity against HCV JFH-1 infected in human Huh7.5.1 cells assessed as viral core protein expression at 6.2 to 62.1 uM after 72 hrs by Western blot analysis; format: functional, organism-based; conditions: Hepacivirus hominis, Huh-7
Hepatitis C virus [6] = assay: Antiviral activity against HCV JFH-1 infected in human Huh7.5.1 cells assessed as viral core protein expression at 1.6 to 16.1 uM after 72 hrs by Western blot analysis; format: functional, organism-based; conditions: Hepacivirus hominis, Huh-7
Cytochrome P450 2C9 = Cytochrome P450 2C9 (Homo sapiens, UniProt P11712); assay: Inhibition of CYP2C9 in human liver microsomes using (S)-warfarin as substrate after 30 mins; format: ADME, Microsome; conditions: 0.5 h
Cytochrome P450 2C9, sequence (P11712 whole entry): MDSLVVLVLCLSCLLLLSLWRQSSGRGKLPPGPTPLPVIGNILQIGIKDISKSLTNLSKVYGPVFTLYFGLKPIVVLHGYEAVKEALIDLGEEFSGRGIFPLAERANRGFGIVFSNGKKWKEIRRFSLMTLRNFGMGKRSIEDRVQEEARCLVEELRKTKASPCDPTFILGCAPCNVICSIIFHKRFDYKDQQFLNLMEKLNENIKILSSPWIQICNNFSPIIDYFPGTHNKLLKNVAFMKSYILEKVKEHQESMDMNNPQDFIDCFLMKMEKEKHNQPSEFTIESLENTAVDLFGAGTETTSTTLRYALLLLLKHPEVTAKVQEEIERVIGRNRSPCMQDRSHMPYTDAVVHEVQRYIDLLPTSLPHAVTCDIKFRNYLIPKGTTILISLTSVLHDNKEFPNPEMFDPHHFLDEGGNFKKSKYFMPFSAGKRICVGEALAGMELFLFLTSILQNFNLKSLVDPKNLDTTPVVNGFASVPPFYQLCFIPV

Hepatitis C virus [7] = assay: Antiviral activity against HCV JFH-1 infected in human Huh7.5.1 cells assessed as viral core protein expression at 6 to 60.3 uM after 72 hrs by Western blot analysis; format: functional, organism-based; conditions: Hepacivirus hominis, Huh-7

Row | inhibition (INH) [3] | SMILES | IC50 [1] [µM] | other results
1 | Active | COc1cc(O)c2c(c1)O[C@H](c1ccc3c(c1)O[C@H](c1ccc(O)c(OC)c1)[C@@H](CO)O3)[C@@H](O)C2=O | 9.5 | Activity (Hepatitis C virus [4]): Active
2 | Active | COc1cc([C@H]2Oc3cc([C@H]4Oc5cc(O)cc(O)c5C(=O)[C@@H]4O)ccc3O[C@@H]2CO)ccc1O [SILYBIN A] | 80 | Activity (Hepatitis C virus [5]): Active
3 | Active | COc1cc([C@@H]2Oc3cc([C@H]4Oc5cc(O)cc(O)c5C(=O)[C@@H]4O)ccc3O[C@H]2CO)ccc1O [SILYBIN B] | 68.7 | Activity (Hepatitis C virus [5]): Active
4 | 56% | O=C(O)Cc1ccccc1Nc1c(Cl)cccc1Cl [DICLOFENAC] |  | 
5 | Active | COc1cc([C@@H]2[C@H]3CO[C@@]4(O)C(=O)[C@@H]2C=C([C@H]2Oc5cc(O)cc(O)c5C(=O)[C@@H]2O)[C@@H]34)ccc1O [SILIDIANIN] | > 130 | Activity (Hepatitis C virus [2]): inactive
6 | Active | COc1cc(O)c2c(c1)O[C@H](c1ccc3c(c1)O[C@@H](c1ccc(O)c(OC)c1)[C@H](CO)O3)[C@@H](O)C2=O | 12.7 | Activity (Hepatitis C virus [4]): Active
7 | Active | COc1cc(O)c2c(c1)O[C@H](C1=C[C@H]3C(=O)[C@]4(O)OC[C@H]([C@H]3c3ccc(O)c(OC)c3)[C@H]14)[C@@H](O)C2=O | 9.4 | Activity (Hepatitis C virus [4]): Active

The remaining lines, values behind:

Row | SMILES | inhibition (INH) [3] | IC50 [1] [µM] | other results
8 | COc1cc(O)c2c(c1)O[C@H](c1ccc(O)c3c1[C@@H](CO)[C@H](c1ccc(O)c(OC)c1)O3)[C@@H](O)C2=O |  | 27.6 | Activity (Hepatitis C virus [2]): Active
9 | Oc1ccc(/C=C/c2cc(O)cc(O)c2)cc1 [RESVERATROL] |  | 10.6 | 
10 | COc1cc(O)c2c(c1)O[C@H](c1ccc3c(c1)O[C@H](CO)[C@@H](c1ccc(O)c(OC)c1)O3)[C@@H](O)C2=O |  | 13.2 | Activity (Hepatitis C virus [4]): Active
11 | COc1cc(C2Oc3c(O)cc([C@H]4Oc5cc(O)cc(O)c5C(=O)[C@@H]4O)cc3C2CO)ccc1O (some centres not stated) [SILICRISTIN] |  | > 130 | Activity (Hepatitis C virus [2]): inactive
12 | COc1cc([C@@H]2Oc3ccc([C@H]4Oc5cc(O)cc(O)c5C(=O)[C@@H]4O)cc3O[C@H]2CO)ccc1O [ISOSILYBIN B] |  | 27 | Activity (Hepatitis C virus [6]): Active
13 | COc1cc(O)c2c(c1)O[C@H](c1ccc3c(c1)O[C@@H](CO)[C@H](c1ccc(O)c(OC)c1)O3)[C@@H](O)C2=O |  | 18 | Activity (Hepatitis C virus [6]): Active
14 | COc1cc([C@H]2Oc3ccc([C@H]4Oc5cc(O)cc(O)c5C(=O)[C@@H]4O)cc3O[C@@H]2CO)ccc1O [ISOSILYBIN A] |  | 80 | Activity (Hepatitis C virus [5]): Active; inhibition (INH) (Cytochrome P450 2C9): Not Active
15 | COc1cc(O)c2c(c1)O[C@H](c1cc(O)c3c(c1)[C@@H](CO)[C@H](c1ccc(O)c(OC)c1)O3)[C@@H](O)C2=O |  | 66.4 | Activity (Hepatitis C virus [7]): Active
16 | COc1cc([C@@H]2Oc3c(O)ccc([C@H]4Oc5cc(O)cc(O)c5C(=O)[C@@H]4O)c3[C@H]2CO)ccc1O [ISOSILYCHRISTIN] |  | > 130 | Activity (Hepatitis C virus [2]): inactive
